From ChEMBL document CHEMBL1124773, “(Phosphinyloxy)acyl amino acid inhibitors of angiotensin converting enzyme. 2. Terminal amino acid analogues of (S)-1-[6-amino-2 [[hydroxy(4-phenylbutyl)phosphinyl]oxy]-1-oxohexyl]-L-proline” (J Med Chem, 1990)

Tests used:
[1] = target: T1, Angiotensin-converting enzyme (Oryctolagus cuniculus, UniProt P12822); assay: Inhibition of rabbit lung angiotensin I converting enzyme (ACE) using hippuryl-histidyl-leucine as substrate; details: read-out: I50
T1 sequence (P12822 whole entry): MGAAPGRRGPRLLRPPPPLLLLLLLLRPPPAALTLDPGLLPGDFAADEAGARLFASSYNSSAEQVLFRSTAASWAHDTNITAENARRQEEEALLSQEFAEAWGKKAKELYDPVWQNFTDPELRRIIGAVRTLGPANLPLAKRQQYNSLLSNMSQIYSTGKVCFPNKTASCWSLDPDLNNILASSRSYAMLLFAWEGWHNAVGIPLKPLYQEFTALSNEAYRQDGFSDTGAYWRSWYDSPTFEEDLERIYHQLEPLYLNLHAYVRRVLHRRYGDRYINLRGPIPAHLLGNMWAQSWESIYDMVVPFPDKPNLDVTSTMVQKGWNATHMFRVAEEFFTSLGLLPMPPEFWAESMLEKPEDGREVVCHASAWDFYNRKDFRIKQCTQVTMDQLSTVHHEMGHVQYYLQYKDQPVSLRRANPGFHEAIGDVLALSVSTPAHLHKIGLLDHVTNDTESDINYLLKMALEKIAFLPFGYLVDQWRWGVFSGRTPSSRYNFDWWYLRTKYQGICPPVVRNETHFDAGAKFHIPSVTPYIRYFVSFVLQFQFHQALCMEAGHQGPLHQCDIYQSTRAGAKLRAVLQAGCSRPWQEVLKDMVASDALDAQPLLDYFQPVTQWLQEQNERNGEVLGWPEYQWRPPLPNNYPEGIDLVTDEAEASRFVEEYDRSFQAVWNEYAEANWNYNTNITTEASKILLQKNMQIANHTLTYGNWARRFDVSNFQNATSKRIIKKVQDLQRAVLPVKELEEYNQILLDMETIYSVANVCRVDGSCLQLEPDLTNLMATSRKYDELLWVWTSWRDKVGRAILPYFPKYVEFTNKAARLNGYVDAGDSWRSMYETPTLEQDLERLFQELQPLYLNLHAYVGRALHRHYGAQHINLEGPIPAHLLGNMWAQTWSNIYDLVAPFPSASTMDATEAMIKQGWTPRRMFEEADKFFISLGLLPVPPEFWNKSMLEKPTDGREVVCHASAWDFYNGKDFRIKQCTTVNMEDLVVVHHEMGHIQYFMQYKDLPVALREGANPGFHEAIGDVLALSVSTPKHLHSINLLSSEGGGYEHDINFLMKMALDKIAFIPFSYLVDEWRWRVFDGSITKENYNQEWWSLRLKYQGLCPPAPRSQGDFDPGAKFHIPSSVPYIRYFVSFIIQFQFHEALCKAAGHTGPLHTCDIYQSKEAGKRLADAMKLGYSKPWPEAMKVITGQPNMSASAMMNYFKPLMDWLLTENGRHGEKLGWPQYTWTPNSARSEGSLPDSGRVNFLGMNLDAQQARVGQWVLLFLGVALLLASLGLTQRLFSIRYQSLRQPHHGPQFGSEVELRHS

[2] = target: T2, Angiotensin-converting enzyme (Rattus norvegicus) (UniProt P47820); assay: In vivo dose required to produce 50% inhibition against angiotensin I in normotensive rat after intravenous administration; type: functional, organism-based
T2 sequence (whole entry): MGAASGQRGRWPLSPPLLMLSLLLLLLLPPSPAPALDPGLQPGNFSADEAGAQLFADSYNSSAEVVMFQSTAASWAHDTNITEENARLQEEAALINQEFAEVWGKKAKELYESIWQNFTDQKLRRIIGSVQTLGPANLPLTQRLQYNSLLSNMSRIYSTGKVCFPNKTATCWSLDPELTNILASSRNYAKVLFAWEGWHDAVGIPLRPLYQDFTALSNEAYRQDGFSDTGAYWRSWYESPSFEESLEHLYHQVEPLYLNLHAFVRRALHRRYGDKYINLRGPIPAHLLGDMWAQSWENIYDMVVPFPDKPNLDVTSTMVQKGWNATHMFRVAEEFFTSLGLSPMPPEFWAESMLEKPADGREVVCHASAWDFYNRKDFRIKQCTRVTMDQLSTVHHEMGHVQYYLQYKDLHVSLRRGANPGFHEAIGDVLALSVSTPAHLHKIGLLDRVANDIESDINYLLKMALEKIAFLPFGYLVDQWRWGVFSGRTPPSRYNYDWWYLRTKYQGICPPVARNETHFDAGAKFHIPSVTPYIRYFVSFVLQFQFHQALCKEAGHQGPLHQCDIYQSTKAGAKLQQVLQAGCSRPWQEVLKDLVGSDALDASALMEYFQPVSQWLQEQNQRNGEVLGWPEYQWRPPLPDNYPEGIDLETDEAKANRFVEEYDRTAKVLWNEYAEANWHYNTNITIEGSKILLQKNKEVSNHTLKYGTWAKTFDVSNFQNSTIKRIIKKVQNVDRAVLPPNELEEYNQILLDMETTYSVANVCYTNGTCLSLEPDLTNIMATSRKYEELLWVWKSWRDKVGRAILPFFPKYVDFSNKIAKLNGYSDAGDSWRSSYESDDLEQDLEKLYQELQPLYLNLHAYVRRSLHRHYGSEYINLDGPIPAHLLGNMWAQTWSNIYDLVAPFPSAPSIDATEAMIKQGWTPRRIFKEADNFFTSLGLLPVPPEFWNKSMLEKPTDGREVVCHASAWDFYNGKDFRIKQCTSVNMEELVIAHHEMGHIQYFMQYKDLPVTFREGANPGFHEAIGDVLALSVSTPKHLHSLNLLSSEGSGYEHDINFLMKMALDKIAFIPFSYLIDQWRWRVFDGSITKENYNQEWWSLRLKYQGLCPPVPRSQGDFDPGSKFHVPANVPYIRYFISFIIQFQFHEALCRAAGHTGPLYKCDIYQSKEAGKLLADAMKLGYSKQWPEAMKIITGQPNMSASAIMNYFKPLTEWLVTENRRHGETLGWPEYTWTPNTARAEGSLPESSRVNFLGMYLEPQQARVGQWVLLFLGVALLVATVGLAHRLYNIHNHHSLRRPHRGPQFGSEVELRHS
How it was run: (§1)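 Conscious, unrestrained male Sprague-Dawley rats (225–275 g) with indwelling aortic and vena caval catheters, recovered ≥2 weeks. […] Compound given iv in 0.1 mL water or 5% NaHCO3, responses followed up to 70 min. Maximum % inhibition is the mean of four rats per dose; ED50 interpolated from plots of ≥3 doses.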

[3] = target: T2, Angiotensin-converting enzyme (Rattus norvegicus); assay: In vivo oral activity in normotensive rat and percent maximal inhibition of the angiotensin I pressor response; type: functional, organism-based
How it was run: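 Catheterized conscious, unrestrained male Sprague-Dawley rats (225–275 g), recovered ≥2 weeks. […] Oral dose in 0.1 mL water, 5% NaHCO3 or 1% agar suspension. Aortic pressure read by transducer for up to 280 min. Maximum % inhibition is the mean of four animals per dose.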

[4] = target: T1, Angiotensin-converting enzyme; assay: Evaluated for inhibitory activity against rabbit lung angiotensin I converting enzyme (ACE) using hippuryl-histidyl-leucine as substrate; details: read-out: I50
[5] = target: T2, Angiotensin-converting enzyme (Rattus norvegicus); assay: In vivo dose required to produce 50% inhibition against angiotensin I (AI) in normotensive rat after intravenous administration; type: functional, organism-based; how it was run: as §1

Structure (SMILES) | IC50 [1] [nM] | ED50 [2] [µmol/kg] | inhibition [3] [%] | IC50 [4] [nM] | ED50 [5] [µmol/kg]
NCCCC[C@H](OP(=O)(O)CCCCc1ccccc1)C(=O)N1C[C@H](F)C[C@H]1C(=O)O | 320 | – | – | – | –
NCCCC[C@H](OP(=O)(O)CCCCc1ccccc1)C(=O)N1C[C@H](c2ccccc2)C[C@H]1C(=O)O | 270 | – | – | – | –
COc1ccc(N(CC(=O)O)C(=O)[C@H](CCCCN)OP(=O)(O)CCCCc2ccccc2)cc1 | 39 | 0.043 | 40 | – | –
NCCCC[C@H](OP(=O)(O)CCCCc1ccccc1)C(=O)N1CC=C[C@H]1C(=O)O | 43 | 0.105 | 73 | – | –
NCCCC[C@H](OP(=O)(O)CCCCc1ccccc1)C(=O)N(CC(=O)O)c1ccccc1 | – | 0.136 | 53 | 29 | –
NCCCC[C@H](OP(=O)(O)CCCCc1ccccc1)C(=O)N(CC(=O)O)C1Cc2ccccc2C1 | – | 0.196 | – | 27 | –
NCCCC[C@H](OP(=O)(O)CCCCc1ccccc1)C(=O)N1[C@H](C(=O)O)C[C@@H]2CCC[C@@H]21 | 26 | – | 41 | – | 0.035
NCCCC[C@H](OP(=O)(O)CCCCc1ccccc1)C(=O)N1[C@H](C(=O)O)C[C@@H]2CCCC[C@@H]21 | 28 | 0.1 | 14 | – | –
CSC1(SC)C[C@@H](C(=O)O)N(C(=O)[C@H](CCCCN)OP(=O)(O)CCCCc2ccccc2)C1 | 16 | 0.14 | 45 | – | –
NCCCC[C@H](OP(=O)(O)CCCCc1ccccc1)C(=O)N1C[C@H](O)C[C@H]1C(=O)O | 140 | 0.339 | – | – | –
NCCCC[C@H](OP(=O)(O)CCCCc1ccccc1)C(=O)N1CCS[C@H]1C(=O)O | 81 | 0.163 | 50 | – | –
NCCCC[C@H](OP(=O)(O)CCCCc1ccccc1)C(=O)N1COC[C@H]1C(=O)O | 145 | 0.677 | – | – | –
NCCCC[C@H](OP(=O)(O)CCCCc1ccccc1)C(=O)N(CC(=O)O)C1CCCCC1 | 22 | 0.106 | 31 | – | –
COc1ccc(N(CC(=O)O)C(=O)[C@H](CCCCN)OP(=O)(O)CCCCc2ccccc2)cc1OC | 35 | 0.04 | 62 | – | –
NCCCC[C@H](OP(=O)(O)CCCCc1ccccc1)C(=O)N1C[C@@H](F)C[C@H]1C(=O)O | 160 | – | – | – | –
NCCCC[C@H](OP(=O)(O)CCCCc1ccccc1)C(=O)N1C[C@H](C2CCCCC2)C[C@H]1C(=O)O | 31 | 0.11 | 15 | – | –
NCCCC[C@H](OP(=O)(O)CCCCc1ccccc1)C(=O)N1CSC[C@H]1C(=O)O | 91 | 0.124 | 46 | – | –
NCCCC[C@H](OP(=O)(O)CCCCc1ccccc1)C(=O)N1C[C@@H](O)C[C@H]1C(=O)O | 25 | 0.033 | 69 | – | –
NCCCC[C@H](OP(=O)(O)CCCCc1ccccc1)C(=O)N1CCC[C@H]1C(=O)O | – | 0.063 | 90 | – | –
NCCCC[C@H](OP(=O)(O)CCCCc1ccccc1)C(=O)N1CC(F)(F)C[C@H]1C(=O)O | 170 | 0.162 | 49 | – | –
NCCCC[C@H](OP(=O)(O)CCCCc1ccccc1)C(=O)N(CC(=O)O)c1ccc2c(c1)OCO2 | 24 | 0.1 | 69 | – | –

Further lines, results first:

IC50 [1] [nM] | ED50 [2] [µmol/kg] | inhibition [3] [%] | IC50 [4] [nM] | ED50 [5] [µmol/kg] | Structure (SMILES)
3 | 0.047 | 15 | – | – | NCCCC[C@H](OP(=O)(O)CCCCc1ccccc1)C(=O)N1C[C@@H](Sc2ccccc2)C[C@H]1C(=O)O
2.6 | 0.066 | 11 | – | – | NCCCC[C@H](OP(=O)(O)CCCCc1ccccc1)C(=O)N1C[C@H](Sc2ccccc2)C[C@H]1C(=O)O
1.5 | 0.018 | 51 | – | – | NCCCC[C@H](OP(=O)(O)CCCCc1ccccc1)C(=O)N1CC2(C[C@H]1C(=O)O)SCCS2
9.3 | 0.031 | 16 | – | – | CS[C@@H]1C[C@@H](C(=O)O)N(C(=O)[C@H](CCCCN)OP(=O)(O)CCCCc2ccccc2)C1
3.5 | 0.037 | 58 | – | – | NCCCC[C@H](OP(=O)(O)CCCCc1ccccc1)C(=O)N1C[C@@H](c2ccccc2)C[C@H]1C(=O)O
1 | 0.026 | 14 | – | – | NCCCC[C@H](OP(=O)(O)CCCCc1ccccc1)C(=O)N1C[C@@H](Cc2ccccc2)C[C@H]1C(=O)O
11 | 0.06 | 33 | – | – | NCCCC[C@H](OP(=O)(O)CCCCc1ccccc1)C(=O)N1C[C@@H](C2CCCCC2)C[C@H]1C(=O)O
9.7 | 0.059 | 8 | – | – | CS[C@H]1C[C@@H](C(=O)O)N(C(=O)[C@H](CCCCN)OP(=O)(O)CCCCc2ccccc2)C1
4.4 | – | 13 | – | < 0.014 | NCCCC[C@H](OP(=O)(O)CCCCc1ccccc1)C(=O)N1c2ccccc2C[C@H]1C(=O)O
